Data from paper PMC7677148 (European Journal of Drug Metabolism and Pharmacokinetics, 2020).
Like-named read-outs stand apart in the source and are kept apart here.

Experiments:
[1] = target: T1, OATP1B1 (Homo sapiens, UniProt Q9Y6L6); conditions: read-out: OATP1B1 IC50; control inhibitor; 8-FcA uptake; cited from earlier work
T1 sequence (Q9Y6L6 1-691): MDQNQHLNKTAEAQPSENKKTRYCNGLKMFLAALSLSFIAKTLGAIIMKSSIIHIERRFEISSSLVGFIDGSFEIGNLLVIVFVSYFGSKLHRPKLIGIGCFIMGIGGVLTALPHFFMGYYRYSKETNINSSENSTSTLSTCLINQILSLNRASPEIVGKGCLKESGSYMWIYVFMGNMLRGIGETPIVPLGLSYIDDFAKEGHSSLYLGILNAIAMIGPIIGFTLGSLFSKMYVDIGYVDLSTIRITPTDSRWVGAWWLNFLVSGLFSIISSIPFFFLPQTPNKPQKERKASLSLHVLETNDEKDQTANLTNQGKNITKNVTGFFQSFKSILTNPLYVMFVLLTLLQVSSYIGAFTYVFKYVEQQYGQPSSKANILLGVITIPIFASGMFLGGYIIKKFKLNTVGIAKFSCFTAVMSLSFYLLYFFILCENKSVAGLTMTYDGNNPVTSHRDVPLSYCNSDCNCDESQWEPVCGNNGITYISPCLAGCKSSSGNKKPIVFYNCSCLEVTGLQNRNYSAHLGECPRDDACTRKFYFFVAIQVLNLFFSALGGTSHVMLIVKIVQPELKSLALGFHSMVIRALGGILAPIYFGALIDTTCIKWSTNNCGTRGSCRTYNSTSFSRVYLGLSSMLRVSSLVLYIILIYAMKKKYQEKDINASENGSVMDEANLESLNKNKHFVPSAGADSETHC

[2] = target: T2, OATP1B3 (Homo sapiens, UniProt Q9NPD5); conditions: read-out: OATP1B3 IC50; control inhibitor; 8-FcA uptake; cited from earlier work
T2 sequence (Q9NPD5 1-702): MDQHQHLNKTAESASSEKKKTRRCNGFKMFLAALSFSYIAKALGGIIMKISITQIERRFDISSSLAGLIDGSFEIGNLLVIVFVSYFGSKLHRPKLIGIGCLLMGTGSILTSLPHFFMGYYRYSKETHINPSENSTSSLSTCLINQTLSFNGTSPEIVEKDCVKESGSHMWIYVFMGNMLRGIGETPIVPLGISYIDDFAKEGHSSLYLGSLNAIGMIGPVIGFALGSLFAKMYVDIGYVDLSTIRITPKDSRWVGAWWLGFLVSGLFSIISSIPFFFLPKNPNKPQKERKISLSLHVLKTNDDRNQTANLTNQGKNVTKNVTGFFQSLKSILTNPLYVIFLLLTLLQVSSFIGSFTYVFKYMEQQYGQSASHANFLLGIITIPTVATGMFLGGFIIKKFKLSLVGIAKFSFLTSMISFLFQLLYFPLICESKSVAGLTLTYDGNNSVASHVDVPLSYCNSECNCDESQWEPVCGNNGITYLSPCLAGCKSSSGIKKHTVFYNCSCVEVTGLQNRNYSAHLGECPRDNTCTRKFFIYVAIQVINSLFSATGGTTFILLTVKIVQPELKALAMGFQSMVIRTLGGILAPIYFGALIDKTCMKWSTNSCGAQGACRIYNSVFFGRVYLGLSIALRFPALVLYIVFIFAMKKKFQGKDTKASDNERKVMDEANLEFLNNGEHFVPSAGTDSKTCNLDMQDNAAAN

[3] = rats; cited from earlier work
[4] = target: T1, OATP1B1; assay: OATP1B1 inhibition assay; type: cell-based
In short: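 Stably transfected OATP1B1- or OATP1B3-HEK293 cells and empty-vector HEK293 control, grown in DMEM/10% FCS with G418. Cells exposed 10 min at 37 °C to 2.5 µM 8-FcA ± test compound (0.1–100 µM, in PBS/2% FCS). After washing, median intracellular fluorescence read by flow cytometry (30,000 cells, viable gate). With/without-inhibitor ratio normalised to control line. 8 replicates/concentration, 3–5 experiments. Four-parameter fit gives IC50. Rifampicin control.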

[5] = target: T3, OATP2B1 (Homo sapiens, UniProt O94956); assay: OATP2B1 inhibition assay; type: cell-based
T3 sequence (O94956 1-709): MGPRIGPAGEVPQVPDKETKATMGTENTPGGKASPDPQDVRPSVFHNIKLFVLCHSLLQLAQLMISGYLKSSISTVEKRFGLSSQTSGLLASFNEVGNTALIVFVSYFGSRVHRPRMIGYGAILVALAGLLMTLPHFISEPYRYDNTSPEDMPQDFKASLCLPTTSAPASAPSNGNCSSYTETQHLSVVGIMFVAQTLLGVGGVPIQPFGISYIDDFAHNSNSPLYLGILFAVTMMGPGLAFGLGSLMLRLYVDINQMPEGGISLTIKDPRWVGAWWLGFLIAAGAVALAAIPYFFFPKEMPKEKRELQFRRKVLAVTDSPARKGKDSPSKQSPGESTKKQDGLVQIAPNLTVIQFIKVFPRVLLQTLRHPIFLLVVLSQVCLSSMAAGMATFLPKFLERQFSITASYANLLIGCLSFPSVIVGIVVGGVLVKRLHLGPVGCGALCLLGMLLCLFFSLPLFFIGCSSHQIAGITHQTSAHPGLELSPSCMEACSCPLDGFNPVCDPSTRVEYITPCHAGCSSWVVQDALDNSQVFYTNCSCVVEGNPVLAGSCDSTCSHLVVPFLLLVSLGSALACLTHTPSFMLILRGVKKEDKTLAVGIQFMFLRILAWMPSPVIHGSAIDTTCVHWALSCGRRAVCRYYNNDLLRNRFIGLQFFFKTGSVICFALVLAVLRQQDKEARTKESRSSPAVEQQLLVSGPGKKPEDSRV
In short: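 HEK293 cells with tetracycline-inducible OATP2B1, grown in DMEM/Ham's F12/10% FCS and induced with 1 µg/ml tetracycline 72 h before assay. Substrate 1 µM DBF ± test compound (0.1–100 µM, in PBS/2% FCS), 10 min at 37 °C. After washing, median intracellular fluorescence read by flow cytometry. Normalised to non-induced cells. 8 replicates/concentration, 3–5 experiments. IC50 from four-parameter fit. Naringin control inhibitor.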

[6] = target: T2, OATP1B3; assay: OATP1B3 inhibition assay; type: cell-based

| Compound | IC50 [1] [µM] | IC50 [2] [µM] | bioavailability [3] [%] | IC50 [4] [µM] | IC50 [5] [µM] | IC50 [6] [µM] | potency for OATP1B3 relative to rifampicin ([6]; comparison of IC50 values) |
| --- | --- | --- | --- | --- | --- | --- | --- |
| CO[C@H]1/C=C/O[C@@]2(C)Oc3c(C)c(O)c4c(O)c(c(/C=N/N5CCN(C)CC5)c(O)c4c3C2=O)NC(=O)/C(C)=C\C=C\[C@H](C)[C@H](O)[C@@H](C)[C@@H](O)[C@@H](C)[C@H](OC(C)=O)[C@@H]1C [Rifampicin, rifampicin] | ~2 | ~2 |  |  |  |  |  |
| COc1ccc(-c2cc(=O)c3c(OC)c(OC)c(OC)c(OC)c3o2)cc1 [Tangeretin, tangeretin] |  |  | 27 | 4.8 ± 1.7 | 1.6 ± 0.8 | 5.6 ± 1 |  |
| C[C@@H]1O[C@@H](OC[C@H]2O[C@@H](Oc3cc(O)c4c(c3)O[C@H](c3ccc(O)cc3)CC4=O)[C@H](O)[C@@H](O)[C@@H]2O)[C@H](O)[C@H](O)[C@H]1O [Narirutin, narirutin] |  |  |  | > 100 | 14.2 ± 3.5 | > 100 |  |
| C[C@@H]1O[C@@H](O[C@H]2[C@H](Oc3cc(O)c4c(c3)O[C@H](c3ccc(O)cc3)CC4=O)O[C@H](CO)[C@@H](O)[C@@H]2O)[C@H](O)[C@H](O)[C@H]1O [Naringin, naringin, reference compound] |  |  |  | > 100 | 6.9 ± 1.4 | > 100 |  |
| COc1ccc(-c2cc(=O)c3c(OC)c(OC)c(OC)cc3o2)cc1OC [Sinensetin, sinensetin] |  |  |  | 8 ± 2.6 | 5.4 ± 0.6 | 21.1 ± 3.4 | about ten times lower |
| COc1ccc(-c2cc(=O)c3c(OC)c(OC)c(OC)c(OC)c3o2)cc1OC [Nobiletin, nobiletin] |  |  | 36 | 2.1 ± 0.7 | 1.6 ± 0.4 | 6.6 ± 0.4 |  |
